One test relates to TA-CaM. Conditions: cited from earlier work.
The conditions of test [1]: cited from earlier work.
Test [2] can be described thus: Ca^2+ dissociation kinetics of CaM and mutant CaMs without peptide. The settings on record: no peptide; calibration of ΔRF per site. The format is binding. The essentials:
(§1)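 Human liver wild-type CaM and the EF-hand mutants CaM12 (D22A/D58A) and CaM34 (D95A/D131A) were expressed in E. coli and HPLC-purified, EGTA-free. In stopped flow, 90 µM quin 2 with no added Ca2+ was mixed with 3 µM CaM or CaM·peptide in 50 µM Ca2+ buffer (mixing-chamber concentrations). Buffer was 50 mM K+-PIPES pH 7.0, 100 mM KCl, 2 mM MgCl2.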

Another test addresses CaM (Homo sapiens, UniProt P0DP23). The test can be described thus: Ca^2+ dissociation kinetics of CaM complexes with Cx32 peptides. Type of test: binding. The settings on record: for relative amplitude A1 (EF1) / relative amplitude A2 (EF2) / relative amplitude A3 (EF3) / relative amplitude A4 (EF4): Table 3, CaM + C-terminal peptide, n = 3 (208-226), 2 (208-227). The essentials: as §1

Another test concerns the target CaM12 (D22A/D58A CaM) (Homo sapiens, UniProt P0DP23, D23A/D59A). The test can be described thus: Ca^2+ dissociation kinetics of CaM12 complexes with Cx32 peptides. Type of test: binding. The settings on record: n = 1; for k4 (EF4, C-terminal CaM lobe) / relative amplitude A3 (EF3) / relative amplitude A4 (EF4): Table 3, CaM12 + C-terminal peptide; for k4 (EF4, C-terminal CaM lobe): 21 °C. In a few lines: as §1

Another test addresses AEDANS-T34C/T110C-CaM (Homo sapiens, UniProt P0DP23, T111C/T35C). The test can be described thus: Equilibrium fluorescence titration of AEDANS-T34C/T110C-CaM with Cx32 208–226. Type of test: binding.
In test [3] the target is T1, DA-CaM (Homo sapiens, UniProt P0DP23, T111C/T35C). The test can be described thus: Conformation of CaM in peptide complexes: donor quenching of DA-CaM. The format is binding. Conditions: 433 nM DA-CaM, 0.5 mM CaCl2; further addition of 4.4 μM peptide. In a few lines:
(§2)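 DA-CaM was made from T34C/T110C CaM randomly labeled with IAEDANS (donor) and DDP (quencher), then HPLC-fractionated into lobe-specific labeled species. Equilibrium titration used increasing peptide concentrations on a spectrofluorimeter. Donor quenching indicated CaM compactness in the complex, and Kd came from fitting the binding data.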

A further test deals with CaM34 (D95A/D131A CaM) (Homo sapiens, UniProt P0DP23, D132A/D96A). Put plainly: Ca^2+ dissociation kinetics of CaM34 complexes with Cx32 peptides. Type of test: binding. Conditions: Table 3, CaM34 + C-terminal peptide, n = 2; for k2 (EF2, N-terminal CaM lobe): 10 μM peptide, 21 °C, mean ± S.D.
Test [4] has as its target T1, DA-CaM. Put plainly: Equilibrium fluorescence titration of DA-CaM with Cx32 1–19. Type of test: binding. In a few lines: as §2

Where no end group is shown, it is not given here.

Take “Cx32 216–230: peptide representing residues 216–230 of the Cx32 C-terminal tail (ACARRAQRRSNPPSR; UniProt P08034 216-230, looked up, fragment)”: the “relative affinity for CaM, in words” value in the test on TA-CaM (compared with 208–226 peptide) is on record as “higher affinity than the 208–226 peptide”.

One may read the Kd as the constant that tells how readily two partners part at equilibrium. “Cx32 1–21: peptide, consisting of residues 1–21, which represents the N-terminal tail CaM-binding domain of Cx32”: the Kd on TA-CaM (TA-CaM (Lys75-modified fluorescent CaM), Ca^2+-dependent) was 27 nM.

On to calmodulin [CaM], for which, in test [1] (Ca^2+-free (apo) CaM, C-lobe vs N-lobe), the “higher Ca^2+ affinity of the C-terminal lobe of apo CaM (fold)” value is on record as “about 5 fold”. Besides, the “Ca^2+ dissociation from the two N-terminal lobe sites, estimated” value in [1] (no peptide) is roughly 1000 s^–1. Moreover, the “ΔRF of two measurable (C-lobe) sites” value in test [2] stood at 0.08.

As to EVVYLIIRACARRAQRRSN [Cx32 208–226], at CaM, the “relative amplitude A1 (EF1)” value is recorded as 1, the “relative amplitude A2 (EF2)” value was 1, the “relative amplitude A3 (EF3)” value is listed as 1 and the “relative amplitude A4 (EF4)” value turned out to be 1. In addition, the “k4 (EF4, C-terminal CaM lobe)” value at CaM12 (D22A/D58A CaM) (10 μM peptide) stood at 1.6 ± 0.1 s⁻¹. On CaM12 (D22A/D58A CaM), the “relative amplitude A3 (EF3)” value came out at 1 and the “relative amplitude A4 (EF4)” value was determined as 1. This substance also came in with a Kd on AEDANS-T34C/T110C-CaM of 3450 ± 1090 nM. Further, on AEDANS-T34C/T110C-CaM (donor-only labeled probe AEDANS-T34C/T110C-CaM), the “increase in fluorescence on peptide binding (fold)” value turned out to be 2.5 fold. For the same substance, on DA-CaM [3], the “donor AEDANS fluorescence on increasing the peptide concentration” value is listed as “a blue shift was seen in the donor AEDANS fluorescence”. Moreover, the “k2 (EF2, N-terminal CaM lobe)” value at CaM34 (D95A/D131A CaM) was found to be 173 ± 0.4 s⁻¹.

At DA-CaM [4], MNWTGLYTLLSGVNRHSTA [Cx32 1–19] showed a Kd of 1140 ± 100 nM.

Consider “Ac-EVVYLIIRACARRAQRRSNP-NH2 [Cx32 208–227]”, for which, at CaM (CaM complex, 10 μM peptide), the “involvement of the N-lobe EF hand binding” value came to 50%. Besides, at CaM, the “relative amplitude A1 (EF1)” value was determined as 0.5, the “relative amplitude A2 (EF2)” value is on record as 1.5, the “relative amplitude A3 (EF3)” value was 1 and the “relative amplitude A4 (EF4)” value is on record as 1. Also, the “relative affinity for CaM, in words” value on CaM (compared with 208–226 peptide) was “higher affinity for CaM than the 208–226 peptide”. For the same substance, on CaM12 (D22A/D58A CaM) (10 μM peptide), the “rate constant for both C-lobe EF hands of CaM12·peptide complex” value worked out at 3.1 ± 0.1 s^–1 and the “k4 (EF4, C-terminal CaM lobe)” value came to 3.1 ± 0.1 s⁻¹. Moreover, on CaM12 (D22A/D58A CaM), the “relative amplitude A3 (EF3)” value was determined as 0.5 and the “relative amplitude A4 (EF4)” value worked out at 1. For the same substance, on CaM34 (D95A/D131A CaM), the “k2 (EF2, N-terminal CaM lobe)” value is 169 ± 5.6 s⁻¹; the “relative amplitude A1 (EF1)” value was found to be 0.5; the “relative amplitude A2 (EF2)” value was 1.

These data come from PMC2555998 (The Journal of Biological Chemistry, 2008).
